RAD52 anneal inh – RAD52 DNA annealing inhibitors, primary screen, biochemical, FRET, single point, set 2; DNA repair protein RAD52 homolog (Homo sapiens), P43351; recombinant RAD52 DNA annealing, FRET fluorescence; inhibition, % at 18.7 µM; 360,000 compounds, 0.46% hits;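 active = every replicate showing at least 50% inhibition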
PglD DTNB – C. jejuni PglD acetyltransferase inhibitors, primary screen, biochemical, DTNB colorimetric, single point; purified PglD enzyme, DTNB colorimetric CoA detection; inhibition, % at 12.5 µM; 360,000 compounds, 0.098% hits; UDP-N-acetylbacillosamine N-acetyltransferase PglD (Campylobacter jejuni); in the data active = inhibition above about 16%, passing the limit was not always enough
Cneo AK release – Cryptococcus neoformans cell lysis inducers, primary screen, AK release luminescence, single concentration | C. neoformans lysis, adenylate kinase release luminescence, 4 h; normalised: neutral wells 0, clomiphene wells 100 | lysis activity, % at 15 µM | 360,000 compounds, 0.2% hits | AID 651654, 2012;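 active = mean lysis activity across replicates of at least 80%, whatever share of replicates individually reach that level; inactive = mean lysis activity below 80%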
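Assay system: C. neoformans cells. Amount: yeast cell density of 5 × 10^6 cells/mL. Technique: AK luminescence. Buffer or medium: YPD. Times: static 4 h at 37 °C with compound, 1 h detection. Dosing: single-point compound dose. Read-out: lysis from increased AK signal.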
RAD54 inh – inhibitors of human RAD54 branch migration, primary screen, biochemical, fluorescence, single point; inhibition, % at 10.4 µM; 360,000 compounds, 0.14% hits; RAD54 Holliday junction branch migration, FAM/BHQ fluorescence;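 active = mean normalized replicate activity at least 40 and at least half of replicates scoring 40 or more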;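 note: 0% = median of neutral control wells and 100% = median of positive control wells; inhibitors cause a drop in the FAM fluorescence signal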
Target sequence (Q92698 whole entry, looked up): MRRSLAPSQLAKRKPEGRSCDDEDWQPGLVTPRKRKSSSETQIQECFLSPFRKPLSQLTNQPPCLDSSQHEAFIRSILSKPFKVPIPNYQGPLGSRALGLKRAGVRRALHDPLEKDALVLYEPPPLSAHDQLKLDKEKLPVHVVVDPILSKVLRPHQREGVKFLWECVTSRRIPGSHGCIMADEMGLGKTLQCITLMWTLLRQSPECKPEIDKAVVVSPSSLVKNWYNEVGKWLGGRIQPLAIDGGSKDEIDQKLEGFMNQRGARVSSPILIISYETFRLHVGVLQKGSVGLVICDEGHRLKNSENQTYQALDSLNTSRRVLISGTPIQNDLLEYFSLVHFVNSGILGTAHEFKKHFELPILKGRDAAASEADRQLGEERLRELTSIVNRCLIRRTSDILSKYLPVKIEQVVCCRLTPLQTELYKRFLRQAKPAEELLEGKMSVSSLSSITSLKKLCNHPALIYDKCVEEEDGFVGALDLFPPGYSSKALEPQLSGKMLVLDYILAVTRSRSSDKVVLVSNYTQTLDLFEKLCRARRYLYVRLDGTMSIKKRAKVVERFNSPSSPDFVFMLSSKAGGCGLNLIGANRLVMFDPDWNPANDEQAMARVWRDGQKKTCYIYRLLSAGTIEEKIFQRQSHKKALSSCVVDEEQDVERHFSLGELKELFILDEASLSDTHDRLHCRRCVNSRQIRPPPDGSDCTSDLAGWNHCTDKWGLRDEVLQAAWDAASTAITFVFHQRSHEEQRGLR
Ecoli rRNA inh – reduced GFP signal of wild-type E. coli, primary screen, bacterial rRNA inhibitor project, GFP/RFP fluorescence, OD600, single point; AID 720706, 2013; E. coli WT GFP vs humanized-ribosome RFP mutants, 24 h; stronger effect = lower value; DMSO median 0, no signal -100; 350,000 compounds, 1.6% hits; GFP signal change (wild-type ribosome), % (no concentration beside the values);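 active = significant combined selectivity score with lowered wild-type GFP, culture density cut under 30%, mutant RFP and density less affected; inactive = any of these conditions unmet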
RAD52 DNA ctr – DNA-binding compounds via dye displacement, dose response, artefact control for RAD52 inhibitor project, biochemical, fluorescence polarization, cherry-pick | shares compounds with RAD52 anneal inh | Salmon sperm DNA/acridine orange FP displacement | AC50, µM | 1,000 compounds, 8% hits;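 active = fitted half-maximal concentration for signal loss at or below twice the highest dose tested, in every separate run, actives reach about 64 µM in these data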
Active calls of the source: *; ! = repeats disagree. Hits are enriched below; roughly 1.9% of the tested compounds scored in any of these assays.

Cc1c(C)n(C)c2ccc(C(=O)NCCCN3CCN(C)CC3)cc12 was read as RAD52 anneal inh 74*, PglD DTNB 3, Cneo AK release 4, RAD54 inh 10, Ecoli rRNA inh 8 and RAD52 DNA ctr inactive.
`O=C(Nc1ccc(Cl)c(S(=O)(=O)N2CCOCC2)c1)c1ccc2c(c1)OCCO2` gave RAD52 anneal inh -21 and Ecoli rRNA inh -35.
For CCCCc1nc2sc3c(SCCN(C)C)ncnc3c2c2c1CCC2 the results were RAD52 anneal inh 60*, Ecoli rRNA inh -11 and RAD52 DNA ctr inactive.
For Oc1ccc(C2CNCCc3c2cc(O)c(O)c3Cl)cc1 (stereo not given) the results were RAD52 anneal inh 52*!, PglD DTNB 0, Cneo AK release 2, RAD54 inh -3 and RAD52 DNA ctr inactive.
CC(C)(C)C(=O)N1CCN(c2ccc([N+](=O)[O-])cc2-n2cccc2)CC1 was read as RAD52 anneal inh -15, PglD DTNB -7, Cneo AK release 2, RAD54 inh 2 and Ecoli rRNA inh 3.
`COc1cc2c(cc1O)CC[n+]1cc3c(OC)c(OC)ccc3cc1-2` gave RAD52 anneal inh 81*, PglD DTNB -1, Cneo AK release 1, RAD54 inh 76*, Ecoli rRNA inh 18 and RAD52 DNA ctr inactive.
Screening Cc1csc(N2CCN(c3cc4c(cc3Cl)nc(-c3ccncc3)n4CCCN3CCCC3)CC2)n1 returned RAD52 anneal inh 98*, PglD DTNB -2, Cneo AK release 3, RAD54 inh 10, Ecoli rRNA inh 5 and RAD52 DNA ctr inactive.
Screening Cc1ccc(C)c(COC(=O)c2cccc(S(=O)(=O)N3CCCC3)c2)c1 returned RAD52 anneal inh -7 and Ecoli rRNA inh 1.
For CC(=O)c1ccc(Nc2nc(C(N)Cc3ccc(N)cc3)cs2)cc1 (stereo not given) the results were RAD52 anneal inh 87*, PglD DTNB -6, Cneo AK release 3, RAD54 inh 8, Ecoli rRNA inh 14 and RAD52 DNA ctr inactive.
For Cc1cccc(S(=O)(=O)N2CCCCN3[C@H](CO)[C@@H](c4ccc(-c5ccccc5)cc4)[C@@H]3C2)c1 the results were RAD52 anneal inh 22, PglD DTNB 2, Cneo AK release -1 and RAD54 inh 4.
Screening C[C@@H]1CN([C@H](C)CO)C(=O)c2cc(NS(=O)(=O)c3ccc(Cl)cc3)ccc2O[C@@H]1CN(C)Cc1ccc(C(=O)O)cc1 returned RAD52 anneal inh 7, PglD DTNB 3, Cneo AK release 0, RAD54 inh -4 and Ecoli rRNA inh -1.
Screening NC(N)=Nc1nc(-c2ccccc2)c2ccccc2n1 returned RAD52 anneal inh 64*, PglD DTNB 2, Cneo AK release 0, RAD54 inh 51*, Ecoli rRNA inh 2 and RAD52 DNA ctr inactive.
Screening C#CCN([C@H](/C=C/C1CC1)[C@@H](O)Cc1ccccc1)[C@@H]1C(=O)N2[C@@H]1SC(C)(C)[C@@H]2C(=O)OC returned RAD52 anneal inh 8 and Cneo AK release 4.
`CCC(=O)N(C)C[C@@H]1Oc2cc(-c3ccc(C)cc3)ccc2S(=O)(=O)N([C@H](C)CO)C[C@@H]1C` gave RAD52 anneal inh -7, PglD DTNB -2, Cneo AK release -6, RAD54 inh -4 and Ecoli rRNA inh -2.
For CCCCNS(=O)(=O)c1ccc2nc(SCC(N)=O)[nH]c2c1 the results were RAD52 anneal inh -17, PglD DTNB 3, Cneo AK release -1 and Ecoli rRNA inh 11.
O=C(Nc1ccc(Cl)cc1)Nc1csc([N+](=O)[O-])c1 was read as RAD52 anneal inh -7, PglD DTNB 0, Cneo AK release -4, RAD54 inh -1 and Ecoli rRNA inh -47.
COc1ccc(C2c3ccc4ccccc4c3Oc3ncn(CCCN(C)C)c(=N)c32)cc1 (stereo not given) was read as RAD52 anneal inh 80*, PglD DTNB -2, Cneo AK release 2, RAD54 inh 23, Ecoli rRNA inh -51 and RAD52 DNA ctr inactive.
For COC(=O)CSc1nc2ccc(C)cc2[nH]1 the results were PglD DTNB 2, Cneo AK release 0 and RAD54 inh 1.
For OC(c1ccccc1)(c1ccccc1)C1CCN(CCCOc2ccc3c(c2)CCCC3)CC1 the results were RAD52 anneal inh 51*, Ecoli rRNA inh -48 and RAD52 DNA ctr inactive.
`NCCCC[C@@H]1NC(=O)c2cc([N+](=O)[O-])cc(F)c2NCCCC[C@@H](C(N)=O)NC(=O)[C@H](CCC(N)=O)NC1=O` gave RAD52 anneal inh 80*, PglD DTNB -10, Cneo AK release -5, RAD54 inh 22, Ecoli rRNA inh 11 and RAD52 DNA ctr inactive.
`Cc1noc(C)c1S(=O)(=O)N(C)C[C@@H]1OCCCC[C@H](C)Oc2ccc(NC(=O)C3CCCCC3)cc2C(=O)N([C@H](C)CO)C[C@@H]1C` gave RAD52 anneal inh -36, PglD DTNB -4, Cneo AK release 0, RAD54 inh -4 and Ecoli rRNA inh 1.
CCN1CCN(Cc2c(C(=O)N/N=C(\C)c3ccc(Cl)cc3)nnn2-c2nonc2N)CC1 was read as RAD52 anneal inh 94*, PglD DTNB -1, Cneo AK release 0, RAD54 inh 15, Ecoli rRNA inh 3 and RAD52 DNA ctr inactive.
`C[C@H](c1ccccc1)N1C[C@@H](COCc2ccccc2)Oc2cc(N3CC[C@H](N(C)C)C3)ccc2S1(=O)=O` gave RAD52 anneal inh 51*, Ecoli rRNA inh -50 and RAD52 DNA ctr inactive.
